The source of these data is ChEMBL document CHEMBL1153393, “Discovery of N-(4-methoxyphenyl)-N,2-dimethylquinazolin-4-amine, a potent apoptosis inducer and efficacious anticancer agent with high blood brain barrier penetration” (J Med Chem, 2009).

Activity calls are given as the source filed them. The rule behind the calls is not given here.

For series [1], the system named is HCT-116. Put plainly: Induction of apoptosis in human HCT116 cells assessed as caspase activation after 24 hrs by HTS assay. Format: functional, cell-based. The following applies: HCT-116, 24 h. The essentials:
(§1)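 Cell-based caspase HTS assay. Cells plated with various concentrations and incubated 24 h at 37 °C, then given fluorogenic caspase substrate N-(Ac-DEVD)-N'-ethoxycarbonyl-R110. EC50 reported as mean ± SEM of three or more experiments.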

Series [2] can be described thus: Ratio of AUC (0 to infinity) in C57BL/6 mouse brain to AUC (0 to infinity) in C57BL/6 mouse plasma at 2.5 mg/kg, iv. The format is ADME, organism-based. On the set-up: dose 2.5 mg/kg, route intravenous. The following applies: read-out: Ratio AUC. An outline of the steps:
(§2)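 Mice given a single iv dose of 2.5 mg/kg. Plasma from blood samples and homogenized whole brain collected over time and analyzed by LC-MS/MS. Brain/plasma ratio is taken from the AUCs of the concentration-time curves.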

Series [3] deals with T47D. Put plainly: Induction of apoptosis in human T47D cells assessed as caspase activation after 24 hrs by HTS assay. Format: functional, cell-based. An outline of the steps:
as §1

Series [4] deals with SNU-398. Put plainly: Induction of apoptosis in human SNU398 cells assessed as caspase activation after 24 hrs by HTS assay. Format: functional, cell-based. The following applies: SNU-398, 24 h. An outline of the steps: as §1
Series [5] is described as follows: Drug level in rhesus monkey cerebrospinal fluid at 7.5 mg/kg, iv after 24 hrs. On the set-up: dose 7.5 mg/kg, route intravenous. The format is ADME, organism-based, Macaca mulatta. The following applies: in vivo.
A short description of series [6]: Drug level in rhesus monkey cerebrospinal fluid. The note with it: in vivo. Format: ADME, tissue-based, Macaca mulatta.
In series [7] the test system is T47D. Put plainly: Growth inhibition of human T47D cells after 48 hrs by celltiter assay. Format: functional. An outline of the steps: (§3)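 Cells ATCC-sourced, in 96-well format, exposed to serial concentrations for 48 h. Survival quantitated by CellTiter-Glo luminescence. GI50 reported as mean ± SEM of three or more experiments.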
Series [8] has as its system T47D. As to the kind of experiment: Induction of apoptosis in human T47D cells assessed as G1 phase DNA content at 5 nM after 48 hrs by using propidium iodide staining by flow cytometry. The format is functional. An outline of the steps:
(§4)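 T47D cells treated with 5 nM for 24 or 48 h, then stained with propidium iodide. DNA content analysed by flow cytometry, with cells scored in G1, G2/M and subdiploid (sub-G1) populations against untreated control.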
(Flow cytometry measures light scatter and fluorescence of single cells or particles in a stream.)

Series [9] relates to Jurkat. As to the kind of experiment: Induction of apoptosis in human Jurkat cells assessed as sub-diploid DNA content at 10 nM after 18 hrs by flow cytometry. Format: functional.
The subject of series [10] is T47D. As to the kind of experiment: Induction of apoptosis in human T47D cells assessed as S phase DNA content at 5 nM after 24 hrs by using propidium iodide staining by flow cytometry. The format is functional. An outline of the steps:
as §4

The test system of series [11] is T47D. As to the kind of experiment: Induction of apoptosis in human T47D cells assessed as G2/M DNA content at 5 nM after 24 hrs by using propidium iodide staining by flow cytometry. The format is functional. An outline of the steps: as §4
Series [12] has as its system Jurkat. Put plainly: Induction of apoptosis in human Jurkat cells assessed as sub-diploid DNA content at 10 nM after 18 hrs by flow cytometry in presence of caspase inhibitor MX-1013. The format is functional.
In series [13] the test system is T47D. As to the kind of experiment: Induction of apoptosis in human T47D cells assessed as G1 phase DNA content at 5 nM after 24 hrs by using propidium iodide staining by flow cytometry. Format: functional. An outline of the steps: as §4
In series [14] the test system is T47D. As to the kind of experiment: Induction of apoptosis in human T47D cells assessed as sub-diploid DNA content at 5 nM after 24 hrs by using propidium iodide staining by flow cytometry. Format: functional. The essentials:
as §4

The test system of series [15] is Brain. Put plainly: AUC (0 to infinity) in C57BL/6 mouse brain at 2.5 mg/kg, iv. The format is ADME, organism-based. On the set-up: time infinity, dose 2.5 mg/kg, route intravenous. The following applies: in vivo. An outline of the steps:
as §2

The subject of series [16] is HCT-116. As to the kind of experiment: Growth inhibition of human HCT116 cells after 48 hrs by celltiter assay. The format is functional. The note with it: HCT-116, 48 h. An outline of the steps: as §3
The test system of series [17] is T47D. As to the kind of experiment: Induction of apoptosis in human T47D cells assessed as sub-diploid DNA content at 5 nM after 48 hrs by using propidium iodide staining by flow cytometry. Format: functional. An outline of the steps: as §4
Series [18] concerns T47D. As to the kind of experiment: Induction of apoptosis in human T47D cells assessed as subdiploid DNA content at 5 nM after 48 hrs by using propidium iodide staining by flow cytometry.
Series [19] deals with MX1. As to the kind of experiment: Antitumor activity against human MX1 cells xenografted in Crl:Nu/Nu-nuBR mouse assessed as tumor growth inhibition at 5 mg/kg, iv administered once weekly for 3 weeks. The format is functional, organism-based. Also noted: dose 5 mg/kg. For orientation: In xenograft studies the graft and the host belong to different species.
Series [20] deals with SNU-398. Put plainly: Growth inhibition of human SNU398 cells after 48 hrs by celltiter assay. Format: functional. The following applies: SNU-398, 48 h. The essentials:
as §3

The subject of series [21] is MX1. Put plainly: Antitumor activity against human MX1 cells xenografted in Crl:Nu/Nu-nuBR mouse assessed as tumor growth inhibition at 10 mg/kg, iv administered once weekly for 3 weeks. Format: functional, organism-based. On the set-up: dose 10 mg/kg.
Series [22] has as its system T47D. As to the kind of experiment: Induction of apoptosis in human T47D cells assessed as S phase DNA content at 5 nM after 48 hrs by using propidium iodide staining by flow cytometry. Format: functional. An outline of the steps: as §4
Series [23] deals with Plasma. As to the kind of experiment: AUC (0 to infinity) in C57BL/6 mouse plasma at 2.5 mg/kg, iv. Format: ADME, organism-based. Also noted: time infinity, dose 2.5 mg/kg, route intravenous. The note with it: in vivo. An outline of the steps:
as §2

For series [24], the system named is MX1. Put plainly: Antitumor activity against human MX1 cells xenografted in Crl:Nu/Nu-nuBR mouse assessed as tumor growth inhibition at 7.5 mg/kg, iv administered once weekly for 3 weeks. The format is functional, organism-based. On the set-up: dose 7.5 mg/kg.

In the case of `Cc1nc(N(C)c2ccc(N)cc2)c2ccccc2n1`, the results for the EC50 in series [1], in series [3] and in series [4] were 250 nM, 180 nM and 170 nM, respectively. Also, in series [2], the Kp is 0.9.

As for `COc1ccc(N(C)c2nc(CF)nc3ccccc23)cc1`, the EC50 (usually the concentration at which the effect is half-maximal) in series [1] amounted to 2 nM; in series [3], 2 nM; in series [4], 1 nM.

With `COc1ccc(N(C)c2nc(C)nc3ccccc23)nc1`, the EC50 in series [1] was 44 nM; in [3], 16 nM; in series [4] it was 18 nM.

For the compound `COc1ccc(N(C)c2nc(C)nc3ccccc23)cc1OC`, the values for the EC50 in series [1], in [3] and in series [4] were 14 nM, 10 nM and 13 nM, respectively.

As for `COc1ccc(N(C)c2nc(C)nc3ccccc23)c(F)c1`, the EC50 in series [1], in series [3] and in series [4] was 4 nM in each case.

`Cc1nc(N(C)c2ccc(N=[N+]=[N-])cc2)c2ccccc2n1`: the values for the EC50 in series [1], in series [3] and in series [4] were 12 nM, 11 nM and 11 nM, respectively.

On to `COc1ccc(N(C)c2nc(CO)nc3ccccc23)cc1`, for which the concentration for a half-maximal effect (EC50) in [1] was 4 nM; in series [3], 2 nM; in series [4], 2 nM.

On to `CCc1ccc(N(C)c2nc(C)nc3ccccc23)cc1`, for which the EC50 in [1] was determined as 26 nM; in series [3] it was 31 nM.

On to `Cc1nc(N(C)c2ccc(N(C)C)cc2)c2ccccc2n1`, for which the figures for the EC50 in [1] and in series [3] were 19 nM and 16 nM, respectively.

Take `COc1ccc(S(=O)(=O)Nc2cccnc2Nc2ccc(O)cc2)cc1` [ABT-751]: the Drug uptake in series [5] came out at 1.1%.

For the compound `COc1ccc(N(C)c2nc(N(C)C)nc3ccccc23)cc1`, the figures for the EC50 in [1], in [3] and in [4] were 43 nM, 15 nM and 33 nM, respectively. In addition, the Kp in series [2] stood at 4.

In turn, `Cc1ccc(NC(=O)c2ccc(CN3CCN(C)CC3)cc2)cc1Nc1nccc(-c2cccnc2)n1` [IMATINIB] had a Drug uptake in series [6] of 5%.

Take `COc1ccc(N(C)c2nc(C)nc3ccccc23)cn1`: the Kp in [2] is 5.8.

`COc1ccc(N(C)c2nc(Cl)nc3ccccc23)cc1`: the EC50 in [1], in [3] and in series [4] was 2 nM in each case.

For `COc1ccc(N(C)c2nc(C)nc3ccccc23)cc1` [VERUBULIN], the GI50 – broadly, the concentration giving 50% growth inhibition – stood at 6 nM in series [7], 6 nM in [16] and 3 nM in [20]. Moreover, the Activity came to 14% in [8]; 68% in series [9]; 10% in [10]; 58% in series [11]; 11% in [12]; 15% in series [13]. In addition, the Activity in series [14] was determined as 15%; in series [17] it was 34%; in series [18], 34%; in [22], 16%. Moreover, the EC50 amounted to 3 nM in series [1] and 2 nM in series [4]. Also, the Kp in [2] is 16. Also, the results for the AUC in series [15] and in series [23] were 11459 ng/mL and 686 ng/mL, respectively. Also, the outcome in [19], in series [21] and in series [24] was Active.

In the case of `COc1ccc(N(C)c2nc(C)nc3ccccc23)cc1F`, the EC50 in series [1], in series [3] and in series [4] was 2 nM throughout.

For `CSc1ccc(N(C)c2nc(C)nc3ccccc23)cc1`, the EC50 in series [1] and in series [3] was 3 nM each time.

For `Cc1nc(N(C)c2ccc([N+](=O)[O-])cc2)c2ccccc2n1`, the EC50 was determined as 1300 nM in series [1], 740 nM in [3] and 620 nM in [4].

Consider `Cc1nc(N(C)c2ccc(OC(F)F)cc2)c2ccccc2n1`, for which the EC50 turned out to be 11 nM in series [1] and 9 nM in series [3].

In the case of `COc1ccc(N(C)c2nc(NN)nc3ccccc23)cc1`, the EC50 in series [1] turned out to be 36 nM; in [3], 23 nM; in series [4] it was 20 nM.

Consider `COc1ccc(N(C)c2nc(CN(C)C)nc3ccccc23)cc1`, for which the EC50 is 2600 nM in [1], 1800 nM in series [3] and 2000 nM in [4].

Turning to `COc1ccc(N(C)c2nc(NC/C=C(\C)CCC=C(C)C)nc3ccccc23)cc1`, the EC50 in series [1] was determined as 460 nM; in series [3] it was 290 nM; in series [4], 270 nM.

Consider `Cc1nc(N(C)c2ccc(O)cc2)c2ccccc2n1`, for which the EC50 amounted to 130 nM in series [1] and 86 nM in series [3].

As to `CC(=O)Nc1ccc(N(C)c2nc(C)nc3ccccc23)cc1`, the results for the EC50 in [1], in [3] and in [4] were 83 nM, 59 nM and 66 nM, respectively. For the same compound, in series [2], the Kp came to 0.74.

On to `COc1cnc(N(C)c2nc(C)nc3ccccc23)cn1`, for which the values for the concentration for a half-maximal effect (EC50) in [1], in [3] and in series [4] were 75 nM, 53 nM and 49 nM, respectively. In addition, the Kp in series [2] came to 1.9.

For `Cc1nc(N(C)c2ccc(N(C)C)nc2)c2ccccc2n1`, the EC50 in series [1] came to 33 nM; in series [3], 15 nM; in [4], 20 nM.

As to `Cc1nc(N(C)c2ccc(F)cc2)c2ccccc2n1`, the values for the EC50 in series [1], in [3] and in series [4] were 630 nM, 420 nM and 390 nM, respectively.

As to `COc1ccc(N(C)c2nc(N(C)C(C)=O)nc3ccccc23)cc1`, the EC50 came to 9 nM in series [1], 9 nM in series [3] and 10 nM in series [4].

Consider `CNc1nc(N(C)c2ccc(OC)cc2)c2ccccc2n1`, for which the values for the EC50 in series [1], in series [3] and in series [4] were 9 nM, 8 nM and 5 nM, respectively.

With `CCOc1ccc(N(C)c2nc(C)nc3ccccc23)cc1`, the EC50 in series [1], in series [3] and in [4] was 4 nM throughout.

In the case of `COc1ccc(N(C)c2nc(CCl)nc3ccccc23)cc1`, the EC50 in series [1] and in series [3] was 48 nM in each case.
